Here are results for 1 molecule from ChEMBL document CHEMBL3351343, “Synthesis and biological evaluation of novel sigma-1 receptor antagonists based on pyrimidine scaffold as agents for treating neuropathic pain” (J Med Chem, 2014).

The term Ki denotes the equilibrium dissociation constant of an inhibitor or competing ligand from its target. A word on the LD50: it is the dose at which mortality reaches 50%. By ED50 is commonly meant the midpoint of the dose-response relation. By inhibition is commonly meant the drop in the measured response relative to a control, in per cent. By Tmax is commonly meant the time from dosing to the highest level. The half-life is how long it takes for the measured level to halve. High values mean slow decline, low ones rapid decline. The term AUC(0-inf) denotes total exposure, with the tail of the curve extrapolated. Higher therefore signals high exposure.

Series [1] concerns the target Sigma non-opioid intracellular receptor 1 (Cavia porcellus, UniProt Q60492). In words: Displacement of [3H]-(+)-pentazocine from sigma-1 receptor in Dunkin Hartley guinea pig brain membranes after 180 mins by liquid scintillation counting analysis. Further details: species or system Membrane. (In general: Loss of bound radioactivity is the signal in a displacement assay; it reports binding, not function.)

Series [2] can be described thus: Acute toxicity in po dosed Kun Ming mouse after 24 hrs. The series is classed as organism-based. The following applies: in vivo.
For the next series, the system named is Mus musculus. In words: Antinociceptive activity in ip dosed Kun Ming mouse pain model assessed as reduction in licking and biting time during phase-1 administered 15 mins prior to formalin challenge relative to vehicle-treated control. The series is classed as functional. In outline:
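Kun Ming mice (20 ± 2.0 g), 10–12 per group, given vehicle (30% PEG 400) or drug ip at 10 mL/kg 15 min before intraplantar formalin. Time spent licking or biting the injected paw scored at 0–5 min (phase I) and 15–45 min (phase II). Effect (%) = (LTV − LTD)/LTV × 100.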

In series [3] the test system is Rattus norvegicus. In words: Antineuropathic pain activity in po dosed Sprague-Dawley rat chronic constriction injury model assessed as inhibition of mechanical allodynia measured on day 15 relative to sham-treated control. It is filed as functional. In outline:
(§1)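 Sprague-Dawley rats, sciatic nerve chronic constriction injury (four loose 4-0 silk ligatures, chloral hydrate anaesthesia); sham has nerve exposed without ligation. Model confirmed on day 14. Oral dosing in 0.5% methylcellulose, 10 mL/kg, twice daily on days 15–18. Read after first dose (day 15) and last dose (day 18). Von Frey withdrawal threshold and radiant-heat plantar withdrawal latency (30 s cutoff), each paw sampled four times and averaged; 10 rats/group.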

Series [4] has as its system Rattus norvegicus. In words: Antineuropathic pain activity in po dosed Sprague-Dawley rat chronic constriction injury model assessed as inhibition of mechanical allodynia measured on day 18 by repeated dose treatment assay relative to sham-treated control. The series is classed as functional. In outline: as §1
For series [5], the system named is Rattus norvegicus. As to the kind of experiment: Antineuropathic pain activity in po dosed Sprague-Dawley rat chronic constriction injury model assessed as inhibition of thermal hypersensitivity measured on day 18 by repeated dose treatment assay relative to sham-treated control. The series is classed as functional. In outline:
as §1

Series [6] in a line: Tmax in Sprague-Dawley rat at 320 mg/kg, po by HPLC/MS/MS analysis. The series is classed as ADME, organism-based. Further details: dose 320 mg/kg, route oral. Conditions: in vivo. In outline: (§2)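 Sprague-Dawley rats (250 ± 5.0 g), n = 8/group, dosed iv via lateral tail vein at 16 mg/kg in 100% saline or by oral gavage at 320 mg/kg as suspension in 0.5% methylcellulose. Serial tail-vein blood into heparinized tubes at 30 min, 1, 2, 3, 4, 5, 6, 7 and 24 h. Plasma treated by acetonitrile protein precipitation, then HPLC/MS on C18 column, 40 °C.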

A short description of series [7]: Half life in Sprague-Dawley rat at 320 mg/kg, po by HPLC/MS/MS analysis. The series is classed as ADME, organism-based. Further details: dose 320 mg/kg, route oral. The following applies: in vivo. In outline: as §2
A short description of series [8]: AUC (0 to infinity) in Sprague-Dawley rat at 320 mg/kg, po by HPLC/MS/MS analysis. Conditions: plasma. The series is classed as ADME, organism-based. Further details: dose 320 mg/kg, route oral, time infinity. In outline:
as §2

The target of series [9] is 5-hydroxytryptamine receptor 2A (Rattus norvegicus) (UniProt P14842). As to the kind of experiment: Displacement of [3H]-ketanserin from rat cerebral cortex 5-HT2A receptor at 1 uM after 15 mins by liquid scintillation counting analysis. The series is classed as tissue-based.
Series [10] addresses Histamine H1 receptor (Cavia porcellus) (UniProt P31389). As to the kind of experiment: Displacement of [3H]-mepyramine from guinea pig cerebellum histamine H1 receptor at 1 uM after 60 mins by liquid scintillation counting analysis.
Series [11] has as its target Transient receptor potential cation channel subfamily V member 1 (Homo sapiens) (UniProt Q8NER1). In words: Inhibition of from human TRPV-1 channel expressed in HEK293 cells at 1 uM after 5 mins by electrophysiological analysis. It is filed as cell-based.
The nature of series [12]: AUC (0 to infinity) in Sprague-Dawley rat at 16 mg/kg, iv by HPLC/MS/MS analysis. Conditions: plasma.

Histamine H1 receptor (Cavia porcellus), sequence (P31389 whole entry): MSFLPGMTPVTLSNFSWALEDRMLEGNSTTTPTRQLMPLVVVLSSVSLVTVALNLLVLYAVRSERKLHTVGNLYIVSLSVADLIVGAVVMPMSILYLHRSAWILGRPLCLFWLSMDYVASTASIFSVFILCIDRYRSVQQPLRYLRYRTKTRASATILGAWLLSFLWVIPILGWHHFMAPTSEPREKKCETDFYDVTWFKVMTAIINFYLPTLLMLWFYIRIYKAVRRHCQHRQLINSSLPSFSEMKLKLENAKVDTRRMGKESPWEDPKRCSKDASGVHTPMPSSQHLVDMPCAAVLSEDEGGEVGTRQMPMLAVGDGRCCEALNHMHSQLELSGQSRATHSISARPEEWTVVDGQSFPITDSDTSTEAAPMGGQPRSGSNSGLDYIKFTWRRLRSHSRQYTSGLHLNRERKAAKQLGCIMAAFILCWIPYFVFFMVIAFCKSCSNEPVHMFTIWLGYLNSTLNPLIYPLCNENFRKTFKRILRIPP
Sigma non-opioid intracellular receptor 1, sequence (Q60492 whole entry): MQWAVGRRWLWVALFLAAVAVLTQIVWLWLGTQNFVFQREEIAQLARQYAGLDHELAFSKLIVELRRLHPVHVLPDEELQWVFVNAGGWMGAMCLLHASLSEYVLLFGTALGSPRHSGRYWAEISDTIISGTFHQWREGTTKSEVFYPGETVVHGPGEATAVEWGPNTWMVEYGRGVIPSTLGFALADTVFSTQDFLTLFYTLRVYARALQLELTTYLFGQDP
Transient receptor potential cation channel subfamily V member 1 (Homo sapiens), sequence (Q8NER1 whole entry): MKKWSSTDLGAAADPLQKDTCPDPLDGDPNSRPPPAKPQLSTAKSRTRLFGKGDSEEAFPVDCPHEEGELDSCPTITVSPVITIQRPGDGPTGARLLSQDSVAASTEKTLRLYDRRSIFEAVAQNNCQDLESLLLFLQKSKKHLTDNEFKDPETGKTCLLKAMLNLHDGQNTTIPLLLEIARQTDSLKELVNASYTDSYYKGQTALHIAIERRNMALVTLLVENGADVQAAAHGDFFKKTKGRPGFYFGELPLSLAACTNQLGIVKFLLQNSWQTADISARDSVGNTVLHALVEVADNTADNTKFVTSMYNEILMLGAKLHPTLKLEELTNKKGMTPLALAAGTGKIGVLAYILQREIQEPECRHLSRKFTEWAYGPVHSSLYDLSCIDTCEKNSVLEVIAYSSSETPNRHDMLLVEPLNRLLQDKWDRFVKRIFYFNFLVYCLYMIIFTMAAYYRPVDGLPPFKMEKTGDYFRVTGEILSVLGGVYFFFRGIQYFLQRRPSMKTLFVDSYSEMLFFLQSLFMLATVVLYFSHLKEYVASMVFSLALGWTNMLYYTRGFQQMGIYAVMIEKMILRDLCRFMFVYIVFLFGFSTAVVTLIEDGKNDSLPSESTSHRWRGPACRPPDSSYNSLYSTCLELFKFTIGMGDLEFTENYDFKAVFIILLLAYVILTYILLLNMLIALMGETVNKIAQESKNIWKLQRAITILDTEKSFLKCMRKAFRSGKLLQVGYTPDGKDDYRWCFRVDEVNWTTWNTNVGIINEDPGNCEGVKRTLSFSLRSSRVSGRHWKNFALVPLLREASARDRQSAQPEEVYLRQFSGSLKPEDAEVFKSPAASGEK
5-hydroxytryptamine receptor 2A (Rattus norvegicus), sequence (P14842 whole entry): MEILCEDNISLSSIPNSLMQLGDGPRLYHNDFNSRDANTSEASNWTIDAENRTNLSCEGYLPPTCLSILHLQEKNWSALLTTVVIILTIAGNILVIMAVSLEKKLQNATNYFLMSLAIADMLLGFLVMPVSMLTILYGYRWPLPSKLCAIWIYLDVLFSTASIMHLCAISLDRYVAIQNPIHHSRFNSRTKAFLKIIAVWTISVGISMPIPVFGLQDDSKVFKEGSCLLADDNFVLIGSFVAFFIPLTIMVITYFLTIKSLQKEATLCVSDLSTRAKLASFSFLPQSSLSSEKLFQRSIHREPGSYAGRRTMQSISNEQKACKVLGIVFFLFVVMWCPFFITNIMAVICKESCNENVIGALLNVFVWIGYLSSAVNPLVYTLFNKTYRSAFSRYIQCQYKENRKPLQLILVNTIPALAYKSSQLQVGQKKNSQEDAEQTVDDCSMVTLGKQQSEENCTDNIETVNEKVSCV

Regarding `Cc1nc(-c2ccc(Cl)cc2)nc(OCCCN2CCCCC2)c1Cl`, in series [1], the Ki was 1.06 nM. The molecule also returned a median lethal dose (LD50) at 24 h in series [2] above 2000 mg/kg. In addition, the Activity entry in the series with Mus musculus was “Dose-dependent effect”. In addition, the ED50 in the series with Mus musculus was determined as 48.4 mg/kg; with Rattus norvegicus [3] (360 h) it was 58.2 mg/kg; in the series with Rattus norvegicus [4] (432 h), 61.8 mg/kg; in the series on Rattus norvegicus [5] (432 h), 50.2 mg/kg. For the same molecule, the inhibition entry in the series on Rattus norvegicus [3] was “Dose-dependent effect”; in the series on Rattus norvegicus [4] it was “Dose-dependent effect”; in the series on Rattus norvegicus [5] it was “Dose-dependent effect”; in [9], below 50%; in series [10], below 50%; in series [11] it was below 50%. Also, in series [6], the Tmax came out at 0.5 h. Further, in [7], the half-life is 3.81 h. Moreover, the AUC(0-inf) in series [8] was determined as 55400 ng·h/mL; in series [12], 3690 ng·h/mL.
